Measured values from ChEMBL document CHEMBL4706591, “Diphenyl triazine hybrids inhibit α-synuclein fibrillogenesis: Design, synthesis and in vitro efficacy studies” (Eur J Med Chem, 2020).
The source made the active and inactive calls. The calls are words filed in the database; no cut-off is given here.

What was measured:
[1] = target: Alpha-synuclein (Homo sapiens) (UniProt P37840); assay: Inhibition of recombinant alpha-synuclein (unknown origin) aggregation expressed in Escherichia coli BL21 (DE3) cells assessed as elongation phase time at 1:1 compound-protein molar ratio measured for every 30 mins in presence of ThT by spectrofluorometry (reference value: 31.2 +/- 0.6 hrs); details: dose 70.0 µM
How it was run: (§1)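 Recombinant α-syn from E. coli BL21(DE3), extracted by osmotic shock, purified on DEAE-Sepharose with 50–500 mM NaCl gradient. Run at 37 °C; Ex 440/Em 485 nm read every 30 min after 30 s orbital shaking, until plateau. Four wells each. Each well fitted to a sigmoid giving t1/2, kapp = 1/τ, and tlag from lag/elongation intercept, then averaged; Student's t-test.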

[2] = target: Alpha-synuclein (Homo sapiens) (UniProt P37840); assay: Inhibition of recombinant alpha-synuclein (unknown origin) aggregation expressed in Escherichia coli BL21 (DE3) cells assessed as lag time at 1:1 compound-protein molar ratio measured for every 30 mins in presence of ThT by spectrofluorometry (reference value: 15.1 +/- 0.9 hrs); how it was run: as §1
[3] = Solubility of the compound in sodium phosphate buffer at pH 7.4; assay type: physicochemical
[4] = target: Alpha-synuclein (Homo sapiens) (UniProt P37840); assay: Inhibition of recombinant alpha-synuclein (unknown origin) aggregation expressed in Escherichia coli BL21 (DE3) cells assessed as apparent elongation rate constant at 1:1 compound-protein molar ratio measured for every 30 mins in presence of ThT by spectrofluorometry (reference value: 108.7 +/- 1.8 10^-3/hr); how it was run: as §1
[5] = target: Alpha-synuclein (Homo sapiens) (UniProt P37840); assay: Inhibition of recombinant alpha-synuclein (unknown origin) aggregation expressed in Escherichia coli BL21 (DE3) cells assessed as final plateau fluorescence at 1:1 compound-protein molar ratio measured for every 30 mins in presence of ThT by spectrofluorometry relative to control; how it was run: as §1
[6] = target: Alpha-synuclein (Homo sapiens) (UniProt P37840); assay: Inhibition of recombinant alpha-synuclein (unknown origin) aggregation expressed in Escherichia coli BL21 (DE3) cells at 1:1 compound-protein molar ratio measured for every 30 mins in presence of ThT by spectrofluorometry; how it was run: as §1
[7] = Aggregation property of the compound assessed as change in ThT fluorescence in presence of Thioflavin T; assay type: physicochemical; details: 336 h; time 2 weeks
How it was run: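 Compound alone incubated with ThT without α-syn for over 2 weeks; ThT fluorescence monitored to exclude self-aggregation interference.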

[8] = target: Alpha-synuclein (Homo sapiens) (UniProt P37840); assay: Inhibition of recombinant alpha-synuclein (unknown origin) aggregation expressed in Escherichia coli BL21 (DE3) cells assessed as reduction in fluorescent labeled aggregates at 20 uM incubated for >=66 hrs by ThT dye based inverted fluorescence microscopic analysis; details: time hrs >=66
How it was run: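 After the ThT kinetic run (about 66 h), 10 µL of control or compound-incubated α-syn mixed with 20 µM ThT was placed on a glass slide under a coverslip. Imaged on an inverted fluorescence microscope, FITC filter, 100× oil objective, with constant laser power and intensity.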

[9] = tested on: MEF; assay: Cytotoxicity against mouse MEF cells at 10 uM incubated for 24 hrs in presence of aggregated alpha-synuclein by MTT assay; assay type: cell-based
How it was run: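 MEF cells cultured and plated as for the compound-only cytotoxicity assay. Cells treated in triplicate for 24 h with monomeric α-syn, aggregated α-syn, or α-syn aggregated in presence of compound at 1:1. Viability read by MTT (0.5 mg/mL, 4 h, 570 nm). Mean ± SEM, three replicates; Student's t-test, p<0.05.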

[10] = tested on: MEF; assay: Cytotoxicity against mouse MEF cells at 10 uM incubated for 24 hrs by MTT assay; assay type: cell-based
How it was run: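 MEF cells grown in DMEM with 10% FBS and 1% penicillin-streptomycin to about 80% confluency. Cells trypsinized, plated, and left 24 h at 37 °C in humidified CO2. Compound added at 10 µM in triplicate with DMSO vehicle control, 24 h. MTT 0.5 mg/mL for 4 h in dark, formazan dissolved in DMSO, absorbance read at 570 nm. Mean ± SEM of three independent replicates.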

[11] = target: Alpha-synuclein (Homo sapiens) (UniProt P37840); assay: Disruption of recombinant preformed alpha-synuclein (unknown origin) aggregation expressed in Escherichia coli BL21 (DE3) at 20 uM incubated for 5 days by ThT dye based inverted fluorescence microscopic analysis; details: time 5.0 day
How it was run: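 Preformed α-syn aggregates incubated with compound at 1:1 molar ratio at 37 °C for 5 days, without ThT, in a sealed plate, one well each. Samples then stained with ThT and imaged on an inverted fluorescence microscope through a FITC filter with constant imaging parameters.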

| T1/2 [1] | Tlag [2] | solubility [3] | Kapp [4] | inhibition [5] | inhibition [6] | Activity [7] | inhibition [8] | inhibition [11] | SMILES | Activity [9] | Activity [10] |
| --- | --- | --- | --- | --- | --- | --- | --- | --- | --- | --- | --- |
| 29.4 h | 14.1 h | Insoluble | 118 10^-3/hr | < 40% | Active | Not Active | – | – | Cc1ccc(S(=O)(=O)N2CCN(C(=O)CSc3nnc(-c4ccccc4)c(-c4ccccc4)n3)CC2)cc1 | – | – |
| 27 h | 14.4 h | Insoluble | 120 10^-3/hr | < 40% | Active | Not Active | Active | inactive | O=C(CSc1nnc(-c2ccccc2)c(-c2ccccc2)n1)N1CCN(S(=O)(=O)c2ccc(Br)cc2)CC1 | Non-Toxic | Non-Toxic |
| 28.2 h | 15.9 h | Insoluble | 128 10^-3/hr | > 50% | Active | Not Active | Active | Active | O=C(CSc1nnc(-c2ccccc2)c(-c2ccccc2)n1)N1CCN(c2ccnc3cc(Cl)ccc23)CC1 | Toxic | Non-Toxic |
| 30.4 h | 13.9 h | Insoluble | 122 10^-3/hr | – | Active | Not Active | – | – | O=C(CSc1nnc(-c2ccccc2)c(-c2ccccc2)n1)N1CCN(S(=O)(=O)c2ccc(Cl)cc2Cl)CC1 | – | – |

The remaining lines, values behind:

| SMILES | T1/2 [1] | Tlag [2] | solubility [3] | Kapp [4] | inhibition [5] | inhibition [6] | Activity [7] | inhibition [8] | inhibition [11] | Activity [9] | Activity [10] |
| --- | --- | --- | --- | --- | --- | --- | --- | --- | --- | --- | --- |
| O=C(CSc1nnc(-c2ccccc2)c(-c2ccccc2)n1)N1CCN(S(=O)(=O)c2ccc3ccccc3c2)CC1 | 30 h | 16.1 h | Insoluble | 116 10^-3/hr | – | Active | Not Active | – | – | – | – |
| O=C(CSc1nnc(-c2ccccc2)c(-c2ccccc2)n1)N1CCN(S(=O)(=O)c2ccccc2[N+](=O)[O-])CC1 | 29.1 h | 15.3 h | Insoluble | 123 10^-3/hr | < 40% | Active | Not Active | – | – | – | – |
| CC(=O)Nc1ccc(S(=O)(=O)N2CCN(C(=O)CSc3nnc(-c4ccccc4)c(-c4ccccc4)n3)CC2)cc1F | 28.1 h | 14.9 h | Insoluble | 121 10^-3/hr | > 50% | Active | Not Active | Active | Active | Toxic | Non-Toxic |
| CC(=O)Nc1ccc(S(=O)(=O)N2CCN(C(=O)CSc3nnc(-c4ccccc4)c(-c4ccccc4)n3)CC2)cc1 | 27.5 h | 14.6 h | Insoluble | 86.6 10^-3/hr | > 50% | Active | Not Active | Active | Active | Non-Toxic | Non-Toxic |
